Data reported in ChEMBL document CHEMBL1128377, “Novel inhibitors of potassium ion channels on human T lymphocytes” (J Med Chem, 1995).

Tests used:
[1] = target: T1, Potassium voltage-gated channel subfamily A member 3 (Homo sapiens, UniProt P22001); experiment: Concentration inhibiting [125I]ChTX (charybdotoxin) binding to N-type potassium channel.
[2] = target: T1, Potassium voltage-gated channel subfamily A member 3; experiment: Inhibition of outward potassium currents (IKn) in human T-lymphocyte N-type potassium channels.; assay type: functional
In short: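 Whole-cell patch clamp held at -80 mV, with 150 ms steps to 30 mV once per minute and stabilization for >6 min. Test agent was perfused at one fixed concentration per cell for 6 min. The first pulse gave closed-channel block and the next gave open-channel block. Peak outward current was compared with predrug current as percent blocked. IC50 was fitted from n > 9 data points.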

Cavia porcellus [3] = organism: Cavia porcellus; experiment: Inhibition of [3H]dofetilide binding to cardiac potassium (K+) channels at 400 nM
[4] = Inhibition of [3H]dofetilide binding to guinea pig cardiac potassium (K+) channels.; parameters: species or system Cavia porcellus
In short: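 Radioligand binding of [3H]dofetilide to guinea pig cardiac myocytes, run by a previously published method. The IC50 is reported as the mean of at least two determinations.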

Cavia porcellus [5] = organism: Cavia porcellus; experiment: Inhibition of [3H]dofetilide binding to guinea pig cardiac myocytes potassium (K+) channels at 400 nM
[6] = Partition coefficient (logP) (HPLC); assay type: physicochemical; details: octanol/water
[7] = Acid dissociation constant was determined; assay type: ADME

T1 sequence (P22001 whole entry): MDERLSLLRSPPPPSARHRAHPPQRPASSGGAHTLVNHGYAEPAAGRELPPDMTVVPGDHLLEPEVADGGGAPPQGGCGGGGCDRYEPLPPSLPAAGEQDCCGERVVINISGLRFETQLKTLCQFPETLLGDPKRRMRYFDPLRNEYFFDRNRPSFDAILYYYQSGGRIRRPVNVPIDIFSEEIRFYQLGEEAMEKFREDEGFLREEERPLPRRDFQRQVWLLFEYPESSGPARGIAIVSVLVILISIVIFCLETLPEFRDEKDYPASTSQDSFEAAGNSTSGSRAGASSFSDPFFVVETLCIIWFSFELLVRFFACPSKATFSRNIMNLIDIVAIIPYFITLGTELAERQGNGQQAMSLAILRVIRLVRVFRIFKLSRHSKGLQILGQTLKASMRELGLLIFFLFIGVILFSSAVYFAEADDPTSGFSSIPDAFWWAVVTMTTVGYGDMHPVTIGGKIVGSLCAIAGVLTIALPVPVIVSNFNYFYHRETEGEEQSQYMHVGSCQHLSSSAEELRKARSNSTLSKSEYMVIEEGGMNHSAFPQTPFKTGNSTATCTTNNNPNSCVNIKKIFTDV

| Compound | IC50 [1] [nM] | IC50 [2] [nM] | IC50 [4] [nM] | also measured |
| --- | --- | --- | --- | --- |
| CCCCCCOc1ccc(Cc2ccccc2)c2ccccc12 | > 5000 |  |  |  |
| CCC/N=c1\ccn(Cc2ccccc2)c2cc(Cl)ccc12 | 544 | 3160 |  |  |
| CCCC/N=c1\ccn(Cc2ccccc2)c2cc(Cl)ccc12 | 198 | 2620 |  | inhibition (Cavia porcellus [3]): 24% |
| CCCCC/N=c1\ccn(Cc2ccc(Cl)cc2)c2ccc(C(F)(F)F)cc12 | 340 | 213 | 140 |  |
| Clc1ccc2/c(=N/C34CC5CC(CC(C5)C3)C4)ccn(Cc3ccccc3)c2c1 | 1170 |  | 157 |  |
| CCCCCC/N=c1\ccn(Cc2ccc(Cl)cc2)c2cc(Cl)ccc12 | 100 |  | 3230 |  |
| CCN(CC)CC/N=c1\ccn(Cc2ccccc2Cl)c2cc(Cl)ccc12 |  |  | 57 |  |
| C/N=c1\ccn(Cc2ccccc2)c2cc(Cl)ccc12 | > 5000 |  |  | inhibition (Cavia porcellus [5]): 24% |
| CCCCCCCC/N=c1\ccn(Cc2ccccc2)c2cc(Cl)ccc12 | 280 | 351 | 2400 |  |
| CCCCCCNc1cc[n+](-c2ccccc2)c2c(-c3ccccc3)cccc12 | 930 |  |  | logP [6]: 3.89; pKa [7]: 9.58 |
| Clc1ccc(C/N=c2\ccn(Cc3ccccc3Cl)c3cc(Cl)ccc23)c(Cl)c1 | 550 | 259 | 2380 |  |
| CC(C)C/N=c1\ccn(Cc2ccccc2)c2cc(Cl)ccc12 | 206 |  | 2000 |  |
| CCCCCCNc1cc[n+](-c2ccccc2)c2c(-c3ccccc3)cc(OC)cc12 | 240 |  |  | logP [6]: 3.73 |
| CCCCCC/N=c1\ccn(Cc2ccccc2)c2ccccc12 | 164 | 1050 |  |  |
| CCCCCCNc1cc[n+](C)c2c(-c3ccccc3)cccc12 | 240 | 602 | 223 |  |
| CCCC/N=c1\ccn(CCCc2ccccc2)c2cc(Cl)ccc12 | 471 |  |  | logP [6]: 3.82; pKa [7]: 11.4 |
| CCCCCC/N=c1\ccn(Cc2ccc(Cl)c(Cl)c2)c2cc(Cl)ccc12 | 310 | 231 | > 3500 | logP [6]: 4.64; pKa [7]: 11.5 |
| O=C(O)CC/N=c1\ccn(Cc2ccccc2Cl)c2cc(Cl)ccc12 | > 10000 |  |  |  |

| Compound | IC50 [1] [nM] | IC50 [2] [nM] | IC50 [4] [nM] | also measured |
| --- | --- | --- | --- | --- |
| CNCCC/N=c1\ccn(Cc2cccc(Cl)c2)c2cc(Cl)ccc12 | > 30000 |  |  |  |
| CCCCCC/N=c1\ccn(Cc2ccccc2)c2ccc(OC)cc12 | 47 | 267 | 680 |  |
| CCCCC/N=c1\ccn(Cc2ccc(Cl)cc2)c2c(F)cccc12 |  |  | 310 |  |
| C[N+](C)(C)CCC/N=c1\ccn(Cc2ccccc2Cl)c2cc(Cl)ccc12 | > 30000 | > 10000 |  |  |
| N=c1ccn(Cc2ccccc2)c2cc(Cl)ccc12 | > 8000 |  |  |  |
| CCCCCC/N=c1\ccn(Cc2ccccc2Cl)c2cc(Cl)ccc12 | 190 | 216 | 780 |  |
| Clc1ccc(/N=c2\ccn(Cc3ccccc3Cl)c3cc(Cl)ccc23)c(Cl)c1 | > 30000 | > 10000 | > 30000 |  |
| CCCCCCOc1cc[n+](Cc2ccccc2)c2cc(Cl)ccc12 | 828 |  |  | logP [6]: 3.62; pKa [7]: 11.2 |
| CCCCCCC/N=c1\ccn(Cc2ccccc2)c2cc(Cl)ccc12 | 117 | 249 | 2500 |  |
| CCCCCC/N=c1\ccn(Cc2ccc(OC)cc2)c2cc(Cl)ccc12 | 88 | 329 |  |  |
| CCCCC/N=c1\ccn(Cc2ccc(Cl)cc2)c2cc(C(F)(F)F)ccc12 | 239 |  | 90 |  |
| CC(C)CCCC(C)/N=c1\ccn(Cc2ccccc2)c2cc(Cl)ccc12 (stereo not given) | 817 | 1680 | 175 |  |
| CCCCC/N=c1\ccn(Cc2ccccc2)c2cc(Cl)ccc12 |  | 250 | 1300 |  |
| CCCCCC/N=c1\ccn(Cc2ccccc2)c2c(OC)cccc12 |  |  | 210 |  |
| CCCCC/N=c1\ccn(Cc2ccc(Cl)cc2)c2ccc(OC)cc12 |  |  | 1990 |  |
| CCCCC/N=c1\ccn(C2CCc3ccccc32)c2cc(Cl)ccc12 (stereo not given) | 2300 |  | 870 |  |
| CCCCCC/N=c1\ccn(Cc2ccccc2)c2cc(Cl)ccc12 | 32 | 335 | 820 | pKa [7]: 11.5 |
